# Shown are actives, neighbours in structure and some others; about 3% of the full set was active somewhere.
# MC4R ag barr – activates human MC4R beta-arrestin recruitment. 360,000 compounds, 0.98% hits. activation, % at 8.9 µM. U2OS MC4R beta-arrestin complementation, luminescence; percent of melanotan II response, DMSO zero. P32245;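 active means activation above a per-plate cutoff, the mean activation of sample wells on that plate plus 3 SD, cut at about 8% in these data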
# Target sequence (P32245 whole entry, looked up): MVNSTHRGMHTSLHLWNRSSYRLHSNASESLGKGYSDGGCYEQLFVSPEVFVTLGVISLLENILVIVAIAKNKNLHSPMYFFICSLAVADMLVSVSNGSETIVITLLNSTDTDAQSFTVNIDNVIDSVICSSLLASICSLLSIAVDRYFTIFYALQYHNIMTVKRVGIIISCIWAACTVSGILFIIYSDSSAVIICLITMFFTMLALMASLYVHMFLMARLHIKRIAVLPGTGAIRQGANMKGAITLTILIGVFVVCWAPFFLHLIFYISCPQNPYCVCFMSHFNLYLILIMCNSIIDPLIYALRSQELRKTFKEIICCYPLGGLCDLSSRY
# B2AR ag – activates human beta-2 adrenergic receptor causing internalization; AID 504454; response, % (no concentration beside the values); 340,000 compounds, 0.43% hits; P07550; Am2.2-beta2AR cells, FAP receptor internalization, flow cytometry;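 active means response above a set limit, near 3 SD of response in nonfluorescent compounds, cut at about 42% in these data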
# PfGluPho inh – PfG6PD (Plasmodium falciparum) enzyme inhibition | PfGluPho enzyme, NADPH resazurin-diaphorase fluorescence | inhibition, % at 20 µM | 350,000 compounds, 0.78% hits | AID 504690;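 active means inhibition reaching at least a set limit at 20 µM in the primary screen, cut at about 59% in these data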
# MC4R antag cAMP – blocks human MC4R cAMP signaling. P32245. inhibition, % at 6.5 µM. 360,000 compounds, 0.48% hits. MC4R-expressing cells, MTII-stimulated cAMP, LANCE TR-FRET. AID 540295;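 active means inhibition above its plate's cutoff, the mean of tested wells on that plate plus 3 SD, cut at about 29% in these data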
#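 System – human MC4R-expressing U2OS cells · Also added – Melanotan II · Dosing – one concentration, 6.5 µM nominal · Timing – 30-min compound, 1-h challenge, 1-h detection, room temperature · Measured by – Eu-cAMP/anti-cAMP TR-FRET, emission 671 nm · Replicates – singlicate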
# ABHD5 PLIN5 PPI – blocks binding of human ABHD5 to perilipin-5. Q00G26+Q8WTS1. Split G. princeps luciferase complementation, luminescence, 4 h. inhibition, % at 4 µM. 360,000 compounds, 0.78% hits;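 active means inhibition above the mean inhibition across every tested compound plus 3 SD, cut at about 22% in these data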
# MC4R barr conf – human MC4R beta-arrestin agonism confirmation | shares compounds with MC4R ag barr | U2OS MC4R beta-arrestin recruitment, luminescence; scaled DMSO 0%, Melanotan II 100% | activation, % at 8.9 µM | 2,400 compounds, 31% hits | AID 602192;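 active means mean activation across replicates above the hit cutoff set in the earlier primary screen, cut at about 8% in these data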
# MOR-DOR barr ag – OPRM1-OPRD1 heterodimer agonism counter-screen. shares compounds with MC4R ag barr. U2OS PathHunter beta-arrestin, beta-gal luminescence; percent of deltorphin B response, DMSO zero. activation, % at 9.2 µM. 2,400 compounds, 5.8% hits;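 active means mean activation across replicates exceeds the hit threshold derived in the earlier primary screen, cut at about 18% in these data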
# A number is an active result; n = inactive; x = no result given.
SMILES,MC4R ag barr,B2AR ag,PfGluPho inh,MC4R antag cAMP,ABHD5 PLIN5 PPI,MC4R barr conf,MOR-DOR barr ag
O=C(NCc1cccc(C(F)(F)F)c1)C1CCC(=O)N(C2CCCCCC2)C1 (configuration not stated),n,n,n,n,n,x,x
Cc1cc(C)c(NC(=S)N(CCN(C)C)Cc2cccs2)c(C)c1,n,n,n,n,n,x,x
O=C(CCCCCn1c(=S)[nH]c2ccc(N3CCOCC3)cc2c1=O)NCc1ccccc1,12,n,n,n,n,n,n
CCOc1ccc2nc(NC(=O)c3cccc(-c4cc5ccccc5oc4=O)c3)sc2c1,23.9,n,n,n,n,13.3,n
O=C(CCC(=O)Nc1ccccc1)NCCO,n,n,n,n,n,x,x
CC(=O)N1CCCc2cc(S(=O)(=O)N3CCCC(C(=O)Nc4ccccc4C)C3)ccc21 (configuration not stated),n,n,n,n,n,x,x
O=C(Cn1cc(S(=O)(=O)Cc2ccccc2)c2ccccc21)Nc1ccccc1,9.7,n,n,n,n,n,n
O=C(O)CN1C(=O)/C(=C\c2cc(Br)ccc2OCc2ccc(Cl)cc2Cl)SC1=S,10.6,n,n,n,n,n,n
COc1cccc(N2CCN(C(=O)CNC(=O)c3sc4ccccc4c3Cl)CC2)c1,70,n,n,n,n,n,n
COc1ccc(O)c(/C=N/NC(=S)Nc2cccc(S(=O)(=O)N(C)C)c2)c1,n,n,n,n,n,x,x
O=C(CSc1nnc(-c2ccc(O)cc2)o1)Nc1ccccc1,n,n,n,n,n,x,x
COc1ccc(-c2cc(NC=O)c3ncc(-c4cccc(C(C)=O)c4)n3c2)cc1,13,x,x,n,n,13,n
CCN(CC)CCCNC(=O)CCC(=O)Nc1ccc2nc(N3CCCCC3)cc(C)c2c1,n,n,n,n,n,x,x
OCC1(CCc2ccccc2)CCCN(CCCc2ccccc2)C1 (configuration not stated),n,n,n,n,n,x,x
CCOC(=O)c1cc(-c2ccccc2)sc1NC(=O)COC(=O)c1cccc(S(N)(=O)=O)c1,16,n,n,n,n,19,22
Cc1ccccc1OCC(O)CNC1CCC(NCC(O)COc2ccccc2C)CC1 (configuration not stated),11.0,n,n,n,n,38.0,34.9
O=C(CSc1nnnn1-c1ccccc1)Nc1nsc(-c2ccccc2)n1,n,n,n,n,n,x,x
O=C(Nc1ccc(OC(F)F)cc1)c1ncc(Cl)c(Cl)c1Cl,n,n,n,n,n,x,x
C[C@H](NC(=O)Cc1cccc2ccccc12)C(=O)N1CCOCC1,n,n,n,n,n,x,x
CSCc1ccc(C(=O)NCc2ccc(C)cc2)cc1,n,n,n,n,n,x,x
Cc1ccc2nsnc2c1NC(=O)c1sc2ccccc2c1Cl,13,n,n,n,n,n,n
COCCNC(=O)c1cc(-c2ccccc2C)nn1CC1CC(c2cccnc2)=NO1 (configuration not stated),n,n,n,n,n,x,x
O=C(COc1ccc(-c2ccccc2)cc1)N/N=C/c1cc(O)ccc1Br,37,n,n,n,n,13,n
Cc1cccc(NC(=O)c2cccc(S(=O)(=O)N(C)c3ccccc3)c2)n1,n,n,n,n,n,x,x
CCOC(=O)c1[nH]c(C)c(C(=O)OCc2ccccc2F)c1C,26,n,n,n,n,n,n
SMILES,MC4R ag barr,B2AR ag,PfGluPho inh,MC4R antag cAMP,ABHD5 PLIN5 PPI,MC4R barr conf,MOR-DOR barr ag
O=C(Nc1ccc(N2CCCC2)cc1)c1cccc(Cl)c1,11,n,n,n,n,n,n
NC(CCc1ccccc1)c1csc(Nc2ccc(C(=O)c3ccccc3)cc2)n1 (configuration not stated),13,x,x,n,n,20,n
Cc1ccc(-c2nnn(CC(=O)N(CC(=O)NC3CCCC3)c3ccc(F)c(Cl)c3)n2)o1,10,n,n,n,n,n,n
Cc1ccc(C(=O)N/N=C\c2ccc(-c3ccc(Cl)c(Cl)c3)o2)cn1,11.2,n,n,n,n,8.4,n
O=C(c1cccc(-c2ccc(O)cc2)c1)N1CCN(c2ccc(F)cc2)CC1,12.6,n,n,n,n,n,n
COc1ccc(NC(=O)C(c2ccccc2F)n2c(=O)c(-c3ccco3)nc3ccccc32)cc1 (configuration not stated),x,x,x,x,n,x,x
Cc1ccc(C(O)c2ncc(-c3ccc4ccccc4c3)[nH]2)cc1F (configuration not stated),n,x,x,n,n,x,x
CCOC(=O)c1ccc(Nc2nc(C)nc3c2nnn3Cc2ccccc2)cc1,20,n,n,n,n,n,n
CCNC(=O)C1(C)CCCN(C(=O)c2cc(C)n(C(C)(C)C)n2)C1 (configuration not stated),n,x,x,n,n,x,x
CC(=O)Nc1cc(-c2ccccc2)cn2c(-c3ccc(F)c(Cl)c3)cnc12,22.0,x,x,n,n,20.8,n
COc1ccc(S(=O)(=O)NCC2CCCN(C(=O)CCC(F)(F)F)C2)cc1 (configuration not stated),n,n,n,n,n,x,x
CCOC(=O)c1sc2nc(CSc3ccccc3Cl)[nH]c(=O)c2c1C,10,n,n,n,n,n,n
CC(C)NC(=O)C1(C)CCN1C(=O)c1ccccc1Oc1ccccc1 (configuration not stated),n,x,x,n,n,x,x
COc1cc2c(cc1OC)C(c1ccc(-c3ccc(Cl)c(Cl)c3)o1)=NCC2,n,n,n,n,n,x,x
COc1cc(/C=N/NC(=O)c2sc3nc(C)cc(C)c3c2N)ccc1O,15.9,n,n,n,n,n,n
O=C(CCCCCn1c(=S)[nH]c2ccc(N3CCOCC3)cc2c1=O)NCc1cccc(Cl)c1,9.8,n,n,n,n,n,n
c1ccc(Cn2nnc3c(Nc4ccc5c(c4)OCO5)nc(C4CC4)nc32)cc1,18,n,n,n,n,n,n
CC(C)(C)c1ccc(C(=O)O/N=C(\N)c2ccccc2)cc1,16,n,n,n,n,8.4,n
O=C(COC(=O)CNC(=O)c1ccc(Cl)cc1Cl)NNC(=O)c1ccccc1,n,n,n,n,n,x,x
CCCOc1c(Br)cc(C(=O)OCC(=O)NC(=O)c2cccn2C)cc1OC,18,n,n,n,n,8.6,n
CCOC(=O)C1=CCN(S(=O)(=O)c2ccccc2Br)C1c1ccccc1 (configuration not stated),x,x,x,x,n,x,x
COc1cc(/C=N/N=C(/N)c2nonc2N)cc(Br)c1OCc1ccccc1C,16,n,n,n,n,n,n
COc1cc(C)c(/C=C(\C#N)C(=O)Nc2cccc(C)c2)cc1C(C)C,13,n,n,n,n,n,n
NC(CCc1ccccc1)c1csc(Nc2ccc(C(=O)NCCO)cc2)n1 (configuration not stated),n,x,x,n,n,x,x
COc1cc(CNC(=O)C2CCC(=O)N(C3CCCCCC3)C2)cc(OC)c1 (configuration not stated),n,n,n,n,n,x,x
